Bioassay records as filed in PubChem BioAssay.
Only some compounds are listed: those with a hit (about 3.3% of all), similar ones and a draw of the others.
CendR NRP1 mod: NRP-1/CendR interaction modulation; O14786; FAM-RPARPAR peptide binding to NRP-1, fluorescence polarization; inhibition, % at 25 µM; 0.85% of 360,000 active; AID 602438;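 active = inhibition or corrected inhibition above about 18%, plus a signal ratio from 0.5 to 1.5, limit read from the data, passing the limit was not always enough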
Target sequence (O14786 whole entry, looked up): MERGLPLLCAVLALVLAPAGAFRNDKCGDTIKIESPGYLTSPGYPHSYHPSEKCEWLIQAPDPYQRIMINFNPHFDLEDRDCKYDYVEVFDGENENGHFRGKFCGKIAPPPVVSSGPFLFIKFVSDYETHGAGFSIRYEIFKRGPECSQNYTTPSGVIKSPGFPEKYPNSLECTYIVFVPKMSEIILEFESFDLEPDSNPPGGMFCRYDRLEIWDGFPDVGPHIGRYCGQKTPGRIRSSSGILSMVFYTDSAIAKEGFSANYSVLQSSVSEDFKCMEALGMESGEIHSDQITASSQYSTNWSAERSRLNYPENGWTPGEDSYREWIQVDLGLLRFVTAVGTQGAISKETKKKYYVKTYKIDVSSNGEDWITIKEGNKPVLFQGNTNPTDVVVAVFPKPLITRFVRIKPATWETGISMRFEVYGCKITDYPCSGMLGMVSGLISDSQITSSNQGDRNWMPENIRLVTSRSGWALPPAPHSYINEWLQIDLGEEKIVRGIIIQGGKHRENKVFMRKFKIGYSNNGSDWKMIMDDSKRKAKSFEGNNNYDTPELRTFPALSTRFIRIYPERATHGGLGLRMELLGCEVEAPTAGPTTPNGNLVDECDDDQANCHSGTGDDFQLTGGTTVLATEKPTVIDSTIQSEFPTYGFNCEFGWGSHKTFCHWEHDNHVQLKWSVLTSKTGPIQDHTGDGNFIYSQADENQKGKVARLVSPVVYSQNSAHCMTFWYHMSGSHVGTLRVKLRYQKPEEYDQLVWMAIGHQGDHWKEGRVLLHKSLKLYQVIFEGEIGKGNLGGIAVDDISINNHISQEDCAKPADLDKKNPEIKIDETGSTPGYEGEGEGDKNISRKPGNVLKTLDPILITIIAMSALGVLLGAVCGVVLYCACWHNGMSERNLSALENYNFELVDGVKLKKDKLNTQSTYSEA
SENP1 inh: blocks the human SENP1 SUMO protease catalytic domain; recombinant SENP1 catalytic domain, CyPet-SUMO1-YPet FRET cleavage; AID 624204; inhibition, % at 10 µM; 0.21% of 360,000 active; Q9P0U3;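 active = inhibition at least 30% at 10 µM, raw YFP signal under a set limit, fluorescence ratio 0.5 to 1.5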
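System: Recombinant human SENP1 catalytic domain, His6-tagged | Incubation: Enzyme reaction for 50 min at room temperature, dark | Medium: Tris pH 8 with BME, BSA, NP40 and catalase | Also added: 25 nM SUMO1 FRET substrate | Compound: 10 µM single point, 0.5% DMSO | Measured by: FRET fluorescence in CFP and YFP emission channels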
SENP8 block-1: blocks human SENP8 cleavage of Nedd8 substrate; Q96LD8; recombinant SENP8, Nedd8 substrate fluorescence; inhibition, % at 20 µM; 0.64% of 360,000 active; in the data active = inhibition mostly above about 40%, no sharp cut-off; inactive = mostly below about 27%
SENP6 block: blocks the human protease SENP6 | Recombinant SENP6 catalytic domain, aminoluciferin luminescence | inhibition, % at 10 µM | AID 2599 | Q9GZR1 | 1.8% of 330,000 active;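 active = inhibition above about 50% at the single tested dose, limit read from the data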
SENP7 block: SENP7 protease inhibition; Q9BQF6; recombinant SENP7, Z-RLRGG-aminoluciferin luminescence, 40 min; inhibition, % at 5 µM; 1.5% of 330,000 active;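 active = inhibition above about 50% at the single test dose, limit read from the data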
SENP8 block-2: blocks the human protease SENP8. purified SENP8, Z-RLRGG-aminoluciferin cleavage, luminescence. inhibition, % at 10 µM. 1.2% of 330,000 active. Q96LD8; in the data active = inhibition above about 50%
SENP8 conf: human SENP8 inhibition, confirmed | 40% of 6,200 active | AID 488912 | inhibition, % at 12.5 µM | shares compounds with SENP7 block | Recombinant SENP8, Z-RLRGG-aminoluciferin luminescence, 60 min;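 active = mean inhibition across replicates above about 50%, limit read from the data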
SENP6 confirm: confirmation of human SENP6 protease inhibitors; shares compounds with SENP7 block; recombinant SENP6, Z-RLRGG-aminoluciferin luminescence; inhibition, % at 12.5 µM; 58% of 6,200 active
SENP7 confirm: human SENP7 inhibition, confirmed | recombinant SENP7, Z-RLRGG-aminoluciferin luminescence, 40 min | 69% of 6,200 active | inhibition, % at 12.5 µM | shares compounds with SENP7 block
Casp3 select: inhibits human caspase-3 in SENP selectivity test; shares compounds with SENP7 block; purified caspase-3, Z-DEVD-aminoluciferin luminescence, 60 min; inhibition, % at 12.5 µM; 60% of 6,200 active; AID 488918;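 active = mean inhibition above about 50%, limit read from the data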
Luc interf: counter-screen for SENP inhibitors: luminescence interference. Pre-incubated SENP8/Z-RLRGG-aminoluciferin, luciferase luminescence interference. shares compounds with SENP7 block. inhibition, % at 12.5 µM. 39% of 6,200 active;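 active = mean inhibition above about 50% when retested at one dose, limit read from the data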
Each line names hits and unclear results; the compound was inactive in the other large screens (follow-up assays come after a bar, where shown).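 Rule for the calls, unless noted: active = mean inhibition above about 50% in the one-dose retest (limit read from the data); inactive = the rest.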

CC(/C=N/NC(=O)c1cccs1)=C\c1ccccc1	SENP7 block 77, SENP8 block-2 71 | SENP8 conf inactive | SENP6 confirm 81 | SENP7 confirm 93 | Casp3 select 63 | Luc interf inactive
NC(=O)c1ccc(-c2noc(-c3ccccc3F)n2)cc1	SENP6 block 74, SENP7 block 77, SENP8 block-2 66 | SENP8 conf inactive | SENP6 confirm 63 | SENP7 confirm 77 | Casp3 select 69 | Luc interf inactive
COc1ccccc1CNCC(=O)Nc1ccc(N2CCOCC2)cc1	none
N/C(=N\OC(=O)/C=C/c1ccccc1)c1ccccn1	SENP6 block 95, SENP7 block 96, SENP8 block-2 88 | SENP8 conf 89 | SENP6 confirm 90 | SENP7 confirm 100 | Casp3 select 94 | Luc interf 93
Cc1ccc(NC(=O)c2cc3ccccc3o2)nc1	SENP6 block 63.3, SENP7 block 64.8 | SENP8 conf 57.7 | SENP6 confirm 57.8 | SENP7 confirm 87.2 | Casp3 select 73.7 | Luc interf 66.8
COc1ccc(NC(=O)Nc2ccc(F)c(Cl)c2)cc1	SENP7 block 51
c1ccc(-c2nnc(-c3ccccc3)nn2)cc1	SENP6 block 88, SENP7 block 96, SENP8 block-2 83 | SENP8 conf inactive | SENP6 confirm inactive | SENP7 confirm inactive | Casp3 select inactive | Luc interf inactive
Clc1ccsc1-c1ccc2ccccc2n1	SENP6 block 88, SENP7 block 81, SENP8 block-2 67 | SENP8 conf inactive | SENP6 confirm 78 | SENP7 confirm 94 | Casp3 select 51 | Luc interf inactive
Cc1c(NC(=S)N/N=C/c2ccc([N+](=O)[O-])cc2O)c(=O)n(-c2ccccc2)n1C	SENP8 block-1 40.1
O=C(O)C(=Cc1ccc([N+](=O)[O-])cc1)c1cccc(Cl)c1	none (no result: SENP6 block, SENP7 block, SENP8 block-2)
Cc1ccc(NC(=S)c2nc3ccccc3[nH]2)c(C)c1	none
COc1ccc(C(=O)Nc2nnc(-c3ccccc3)s2)cc1	none
Cc1cc(NC2CCCC2)n2ncc(-c3ccccc3)c2n1	SENP6 block 77, SENP7 block 83, SENP8 block-2 71 | SENP8 conf 80 | SENP6 confirm 84 | SENP7 confirm 93 | Casp3 select 62 | Luc interf inactive
N#Cc1c(C(F)(F)F)cc(-c2ccccc2)[nH]c1=O	none
Cc1cc(C)cc(NC(=S)Nc2cccc3cnccc23)c1	SENP6 block 81, SENP8 block-2 81 | SENP8 conf inactive | SENP6 confirm inactive | SENP7 confirm inactive | Casp3 select inactive | Luc interf inactive
Cc1ccc(C(=O)Nc2nc3ccccc3s2)s1	SENP6 block 91.0, SENP7 block 85.3, SENP8 block-2 73.5 | SENP8 conf 56.7 | SENP6 confirm 83.1 | SENP7 confirm 96.9 | Casp3 select 75.9 | Luc interf inactive
O=C(c1ccc(S(=O)(=O)N2CCOCC2)cc1)N1CCc2ccccc2C1	none
COC(=O)c1c(NC(=O)C2COc3ccccc3O2)sc2c1CCN(C(=O)OC)C2 (stereo unspecified)	none (no result: SENP6 block, SENP7 block, SENP8 block-2)
CCOc1ccc(C(=O)Nc2ccccc2-c2ccccc2)cc1Cl	none
COc1ccc(F)cc1-c1cc(NC(C)=O)c2ncc(-c3cccc(C(F)(F)F)c3)n2c1	none (no result: SENP6 block, SENP7 block, SENP8 block-2)
Cc1cccc(CNc2ncnc3ccc(-c4ccoc4)cc23)c1	none
COc1cccc(NC(=O)c2cccc(C(=O)Nc3cccc(OC)c3)c2)c1	none
O=C(O)c1ccc(/C=C/c2nc3ccccc3c(=O)[nH]2)cc1	SENP6 block 97, SENP7 block 100, SENP8 block-2 95 | SENP8 conf 97 | SENP6 confirm 98 | SENP7 confirm 102 | Casp3 select 98 | Luc interf 56
N/C(=N\OC(=O)c1cccs1)c1cccc(Br)c1	SENP7 block 88, SENP8 block-2 80 | SENP8 conf 87 | SENP6 confirm 89 | SENP7 confirm 99 | Casp3 select 90 | Luc interf 82
COc1ccc([C@H]2N[C@]3(CCCN(Cc4ccc(C(F)(F)F)cc4)C3=O)[C@H]3C(=O)N(C)C(=O)[C@@H]23)cc1	none (no result: SENP6 block, SENP7 block, SENP8 block-2)
CC(C)Oc1cccc(NC(=O)C2(C)CCN2C(=O)C(C)C)c1 (stereo unspecified)	none (no result: SENP6 block, SENP7 block, SENP8 block-2)
O=C(Nc1ccc(Cl)cc1)C1CCC(=O)N1Cc1ccccc1Cl (stereo unspecified)	none
COc1ccc(-c2cccc(C(=O)Nc3cccc(C(=O)O)c3)c2)cc1	SENP6 block 84.2, SENP7 block 58.8, SENP8 block-2 53.3 | SENP8 conf 69.4 | SENP6 confirm 82.9 | SENP7 confirm 95.8 | Casp3 select inactive | Luc interf 77.4
COc1ccccc1C(=O)N1CCc2ccccc21	none
CCn1c(SCC(=O)NC2CCCC2)nc2c(c1=O)SCC2	none (no result: SENP6 block, SENP7 block, SENP8 block-2)
CN(Cc1ccccc1)C(=O)c1cccc(NC(=O)Cc2ccc(NC(=O)C3CCN(C(=O)C4CCC4)CC3)cc2)c1	none (no result: SENP6 block, SENP7 block, SENP8 block-2)
Cc1ccc2ccccc2c1C(O)c1ncc(-c2ccccc2F)[nH]1 (stereo unspecified)	none (no result: SENP6 block, SENP7 block, SENP8 block-2)
O=C(CNC(=O)c1cc(-c2ccccc2)nn1-c1ccccc1)Nc1ccccc1Br	none (no result: SENP6 block, SENP7 block, SENP8 block-2)
COc1ccc(COc2ccc3c(C)cc(=O)oc3c2)cc1	SENP6 block 70.1, SENP8 block-2 50.4 | SENP8 conf inactive | SENP6 confirm 56.2 | SENP7 confirm inactive | Casp3 select inactive | Luc interf inactive
COc1cccc(C(=O)N2CCC[C@H]2C(=O)N2CCC[C@H]2C(=O)N[C@@H](C)c2ccccc2)c1	none (no result: SENP6 block, SENP7 block, SENP8 block-2)
O=C(Nc1ccc2c(c1)CCC2)Nc1ccccc1F	SENP6 block 96, SENP7 block 99, SENP8 block-2 92 | SENP8 conf 69 | SENP6 confirm 95 | SENP7 confirm 102 | Casp3 select 92 | Luc interf 76
COC(=O)c1c[nH]n2c(=O)cc(C)nc12	none
OC(c1cccc(CN2CCCCC2)c1)c1ncc(-c2ccccc2Cl)[nH]1 (stereo unspecified)	none (no result: SENP6 block, SENP7 block, SENP8 block-2)
